Rows were chosen to be rich in hits. Some 5.6% of all compounds tested hit in one or more screens of this group.
XBP1 UPR activ: adaptive UPR (XBP1) activation; CHO-XBP1 luciferase reporter, IRE1-XBP1 UPR activation, luminescence; percent of tunicamycin response, DMSO as zero; activation, % at 20 µM; 330,000 compounds, 0.33% hits;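 active = versus positive control, 20 µM dose yields 30% or more activation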;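 note: 100% = tunicamycin at 10 µg/mL and 0% = DMSO only wells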
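Material: CHO-XBP1 cells stably carrying IRE1-XBP1-driven luciferase reporter | Medium: F12 with 10% serum | Compound dosing: 20 µM single concentration, DMSO 1% | Incubation: Overnight seeding at 37 °C, 6 h compound treatment at 37 °C | Detection: Steady-Glo luminescence read | Read-out basis: % activation of reporter signal versus tunicamycin and DMSO controls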
MPTP inh: blocks calcium-induced mitochondrial swelling; isolated mouse mitochondria, Ca2+ swelling absorbance, 30 min; inhibition, % at 10 µM; 360,000 compounds, 1.4% hits;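 active = inhibition of 50% or more, scaled per plate between neutral and stimulator controls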;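 note: 0% = DMSO wells given calcium and 100% = 1 mM EGTA wells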
CHOP inh: blocks CHOP induction under ER stress; 220,000 compounds, 3.8% hits; AID 2732; CHO-K1 CHOP-promoter luciferase, tunicamycin-induced, 15-18 h; inhibition, % at 10 µM;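 active = compounds that reduced the stress-induced luciferase reporter signal by more than about 70% of percent inhibition, limit read from the data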;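 note: 0% = tunicamycin plus vehicle and 100% = wells without tunicamycin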
NR3A LBD binder: modulators (binders) of human NR3A ligand-binding domain; NR3A LBD differential scanning fluorimetry, Tm shift; 0% = protein alone, 100% = glycine-bound protein; Tm shift relative to glycine control, % at 25 µM; 340,000 compounds, 2.5% hits; AID 1259313;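 active = melting temperature shift of at least 10% of the positive control shift, at one fixed dose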
UPR CHOP act: apoptotic UPR (CHOP) activation | CHO-CHOP luciferase reporter, luminescence; percent of tunicamycin response over DMSO baseline | activation, % at 10 µM | AID 449763 | 330,000 compounds, 0.34% hits;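 active = at 10 µM dose, activation of 40% or more, normalized to positive control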;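 note: 100% = tunicamycin at 10 µg/mL and 0% = DMSO alone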
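Dosing – one dose, 10 µM in 0.5% DMSO · System – CHO-CHOP cells, stable luciferase reporter of PERK-eIF2a-CHOP signalling · Input – 500 cells/well · Control set – tunicamycin 10 µg/mL final as positive, DMSO-only wells as negative · Timing – 6 h compound treatment, 37 °C · Measure – % activation vs tunicamycin · Technique – luminescence read with Steady-Glo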
aDG glyco up: increases alpha dystroglycan glycosylation; Pro5-aDG cells, alpha-DG glycosylation AlphaScreen (IIH6); 0% Pro5, 100% B10-LARGE cell signal; activation, % at 10 µM; 360,000 compounds, 0.22% hits;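 active = activation of at least 8% versus controls, or a plate z-score of at least 8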;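 note: Pro5 are CHO cells carrying HIG-tagged alpha-DG that lacks glycosylation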
MPTP counter: Rhodamine 123 counter-screen of mitochondrial pore hits | inhibition, % at 10 µM | isolated mitochondria, membrane potential, Rhodamine 123 fluorescence | AID 624504 | 5,000 compounds, 78% hits | shares compounds with MPTP inh; in the data active = inhibition above about 22%;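 note: 0% = DMSO vehicle and 100% = positive control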
MPTP abs DR: MPTP inhibition, dose response swelling confirmation; 780 compounds, 58% hits; IC50, µM; isolated mitochondria swelling, absorbance; shares compounds with MPTP inh; in the data active = IC50 below about 20 µM
MPTP cs DR: MPTP inhibitor counter-screen activity, dose response; shares compounds with MPTP inh; isolated mitochondria counterscreen, fluorescence read-out; IC50, µM; 780 compounds, 49% hits; AID 651564; in the data active = IC50 below about 80 µM
The depositor's hits bear a star; i = inactive; x = no result given; ! = not active in a repeat.

SMILES	XBP1 UPR activ	MPTP inh	CHOP inh	NR3A LBD binder	UPR CHOP act	aDG glyco up	MPTP counter	others
O=C(CSC1=NC(=O)C(c2ccccc2)C(=O)N1)Nc1cccc(Cl)c1 (stereo unspecified)	0	5	13	-1	3	0	x
S=C(NCCSCc1ccc(Cl)cc1Cl)Nc1ccccc1	-1	97*	81*	17*	-2	0	105*
O=C(Cc1ccc(S(=O)(=O)N2CCCCC2)s1)Nc1ccc(F)c(F)c1	-2	67*	25	3	2	1	83*
CC(C)CN1C(=S)SC(C)(C)C1n1oc(=O)n(-c2ccc(Cl)cc2)c1=O (stereo unspecified)	-1	88*	3	11*	-1	0	95*
CCOC(=O)c1nnc(-c2ccccc2)nc1NCc1ccc(Cl)cc1	2	5	51	2	-2	0	x
O=C1CC(N2CCC(c3nc4ccccc4o3)CC2)C(=O)N1c1ccc(F)cc1 (stereo unspecified)	-5	0	4	2	-2	1	x
COc1ccc(NC(=O)c2cccc(S(=O)(=O)N3CCCCCC3)c2)cc1	0	0	x	-8	-1	0	x
COc1ccc(NS(=O)(=O)c2cc(NC(=O)c3ccc(=O)[nH]c3)ccc2C)cc1	-2	0	x	-1	3	0	x
O=C(COC(=O)C12CC3CC(CC(C3)C1)C2)Nc1nc2c(F)c(F)c(F)cc2s1	-4	70*	95*	29*	0	0	40*
Cn1cccc1/C=N/NC(=O)C12CC3CC(CC(C3)C1)C2	1	0	-17	1	0	0	x
COC(=O)c1ccc(/C(O)=C(\C#N)c2nc3ccccc3s2)cc1	4	74*	-77	-6	1	0	53*
Oc1ccc(Oc2ccc(Oc3ccc(O)cc3)cc2)cc1	3	62*	x	-10	1	0	80*
CC1(C(=O)NS(=O)(=O)c2cccs2)CCN1C(=O)c1ccccc1CCc1ccccc1 (stereo unspecified)	x	0	x	x	x	0	x
CC(C)COc1ccc(CNC(=S)Nc2ccccc2)cc1Cl	-4	74*	x	15*	1	0	86*
CSc1nc(Cl)c(Cc2ccc(OC(C)C)cc2)c(N(C)C)n1	-3	60*	21	0	4	2	10	MPTP abs DR=i;MPTP cs DR=35*
Clc1cccc(/C(Cc2nc3ccccc3[nH]2)=N\Nc2ccccc2)c1	0	97*	58	13*	7	0	62*
CNC(=S)N/N=C/c1cccc(OCc2ccccc2F)c1	2	70*	29	-17	2	3	28*
CCc1cc(C(=O)N(C)CC(=O)Nc2c(Cl)cccc2Cl)sc1C	-3	1	x	2	1	0	x
OCC1(Cc2ccc(Cl)cc2)CCN(CCCc2ccccc2)CC1	-2	53*	10	0	1	3	-10	MPTP abs DR=10*
O=[N+]([O-])c1ccc(Oc2c(F)c(F)nc(N3CCCC3)c2F)cc1	6	2	27	0	-3	0	x
CCc1cc(Cl)c(OC)c(C(=O)NC[C@@H]2CCCN2CC)c1O	-4	78*!	x	1	0	0	-6	MPTP abs DR=9*;MPTP cs DR=>80
Cc1ccc(C(=O)N2CCN3C(=O)c4ccccc4C23c2ccc(Cl)cc2)cc1 (stereo unspecified)	-6	-2	-90	-2	-2	2	x
CCCCC[C@@H]1C=C(C(=O)O)[C@H](c2ccc3c(c2)OCO3)N1S(=O)(=O)c1ccc(C)cc1	-2	1	x	-2	0	0	x
Cc1cccc(OCC(=O)Nc2ccncc2)c1	-2	21	x	-1	1	0	x

Assay outcomes (PubChem)
